In ChEMBL document CHEMBL3085708, “Identification and profiling of 3,5-dimethyl-isoxazole-4-carboxylic acid [2-methyl-4-((2S,3'S)-2-methyl-[1,3']bipyrrolidinyl-1'-yl)phenyl] amide as histamine H(3) receptor antagonist for the treatment of depression” (Bioorg Med Chem Lett, 2013):
In brackets after ≈: the same amount, converted by molar mass.

Experiments:
[1] = Elimination half life in OF1 mouse brain at 10 mg/kg, po; assay type: ADME, organism-based; set-up: dose 10 mg/kg, route oral; settings: read-out: beta t1/2 (converted)
Summary of the method: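 Single-dose PK; male OF1 mice and male Sprague-Dawley rats, 2 mg/kg iv and 10 mg/kg po. Mouse vehicles: iv 50% 1-methyl-2-pyrrolidinone in saline (1.0 mg/mL); po 5% DMSO/0.5% MC/0.2% Tween80 (1.0 mg/mL). Rat vehicles: iv saline (0.5 mg/mL); po 0.5% MC/0.2% Tween80 (1.0 mg/mL). Plasma and brain exposure read as AUC0-∞ and t1/2.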

Mus musculus [2] = test: Toxicity in mouse assessed as effect on autonomic activity at 10 to 30 mg/kg, po by Irwin test; assay type: organism-based; set-up: dose 10-30 mg/kg, route oral; settings: in vivo
Summary of the method: (§1)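 Irwin exploratory general behaviour study in male mice; single oral doses of 0, 10 and 30 mg/kg; behavioural, neurologic and autonomic effects observed.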

Rattus norvegicus = test: Antidepression-like activity in po dosed rat assessed as decrease in immobility time by forced swimming test; assay type: functional
Summary of the method: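 Rat forced-swim test, immobility time as read-out. Test agent given po in MC/0.6% + H2O at 1, 3 and 10 mg/kg; imipramine reference at 60 mg/kg po.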

[3] = Toxicity in guinea pig heart assessed as decrease in ventricular contraction at 10 uM relative to control; assay type: tissue-based, Cavia porcellus, Cardiac ventricle
Mus musculus [4] = test: Toxicity in mouse assessed as effect on neurological activity at 10 to 30 mg/kg, po by Irwin test; assay type: organism-based; set-up: dose 10-30 mg/kg, route oral; settings: in vivo; summary of the method: as §1
[5] = target: Voltage-gated inwardly rectifying potassium channel KCNH2 (Homo sapiens, UniProt Q12809); test: Inhibition of human ERG current transfected in CHO cells by patch clamp assay; assay type: cell-based
Summary of the method: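 Whole-cell patch clamp on CHO cells, hERG current; IC50 from n = 4.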

[6] = Toxicity in po dosed mouse; settings: in vivo
[7] = Dissociation constant, pKa of the compound; assay type: physicochemical
[8] = Solubility of the compound in form of crystalline free base in water; assay type: physicochemical

Sequence of Voltage-gated inwardly rectifying potassium channel KCNH2 (Q12809 whole entry): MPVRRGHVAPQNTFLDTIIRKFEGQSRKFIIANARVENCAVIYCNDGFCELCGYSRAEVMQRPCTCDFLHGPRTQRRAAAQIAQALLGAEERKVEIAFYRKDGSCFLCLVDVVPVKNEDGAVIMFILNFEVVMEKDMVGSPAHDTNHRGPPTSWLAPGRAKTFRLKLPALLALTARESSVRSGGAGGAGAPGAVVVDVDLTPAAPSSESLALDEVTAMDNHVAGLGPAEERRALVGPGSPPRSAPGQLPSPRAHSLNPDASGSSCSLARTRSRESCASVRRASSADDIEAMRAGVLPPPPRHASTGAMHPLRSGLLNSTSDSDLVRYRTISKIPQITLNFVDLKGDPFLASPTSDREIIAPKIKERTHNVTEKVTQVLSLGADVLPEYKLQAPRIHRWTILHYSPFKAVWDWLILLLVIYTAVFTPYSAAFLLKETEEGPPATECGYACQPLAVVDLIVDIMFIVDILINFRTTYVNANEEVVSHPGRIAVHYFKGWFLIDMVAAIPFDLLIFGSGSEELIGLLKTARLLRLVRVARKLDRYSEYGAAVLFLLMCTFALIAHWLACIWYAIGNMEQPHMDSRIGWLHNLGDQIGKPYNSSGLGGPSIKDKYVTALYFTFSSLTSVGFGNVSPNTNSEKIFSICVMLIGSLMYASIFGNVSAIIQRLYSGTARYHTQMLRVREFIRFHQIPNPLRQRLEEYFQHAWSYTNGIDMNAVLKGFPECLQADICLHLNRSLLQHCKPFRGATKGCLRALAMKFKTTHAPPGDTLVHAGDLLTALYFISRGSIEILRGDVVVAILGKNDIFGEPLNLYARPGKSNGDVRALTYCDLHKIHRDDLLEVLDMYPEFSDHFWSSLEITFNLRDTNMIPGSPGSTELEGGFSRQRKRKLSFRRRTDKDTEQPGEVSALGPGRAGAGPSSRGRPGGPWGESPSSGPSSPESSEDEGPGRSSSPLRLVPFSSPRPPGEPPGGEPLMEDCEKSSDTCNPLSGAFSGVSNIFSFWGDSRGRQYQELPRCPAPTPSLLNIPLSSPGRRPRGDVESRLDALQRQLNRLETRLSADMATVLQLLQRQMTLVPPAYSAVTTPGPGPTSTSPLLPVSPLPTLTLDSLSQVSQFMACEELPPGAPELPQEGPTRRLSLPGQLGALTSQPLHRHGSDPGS

In the case of `Cc1cc(N2CC[C@H](N3CCC[C@@H]3C)C2)ccc1NC(=O)c1c(C)noc1C`, the half-life [1] is reported as 4.7 h, the Activity (Mus musculus [2]) is reported as “Non-toxic” and the Activity (Rattus norvegicus) is reported as “Dose-dependent effect”. The minimal effective dose (Rattus norvegicus; read-out: MED) was 10 mg/kg, the inhibition at 10 µM [3] was 23% and the Activity (Mus musculus [4]) was “Non-toxic”. For the same molecule, the IC50 [5] was 37 µM, the MTD [6] was 30 mg/kg and the pKa [7] was 10.1. For the same molecule, the solubility [8] was 110 µg/mL (≈ 288 µM).
